IDH1 mut inh: inhibitors of human IDH1 R132H | O75874 | IDH1 R132H reductase, diaphorase/resazurin fluorescence, 60 min | inhibition, % at 10 µM | 0.18% of 70,000 active; in the data active means inhibition above about 34%; inconclusive means no clear call, values can overlap the other calls; inactive means below about 11%
Target sequence (O75874 whole entry R132H): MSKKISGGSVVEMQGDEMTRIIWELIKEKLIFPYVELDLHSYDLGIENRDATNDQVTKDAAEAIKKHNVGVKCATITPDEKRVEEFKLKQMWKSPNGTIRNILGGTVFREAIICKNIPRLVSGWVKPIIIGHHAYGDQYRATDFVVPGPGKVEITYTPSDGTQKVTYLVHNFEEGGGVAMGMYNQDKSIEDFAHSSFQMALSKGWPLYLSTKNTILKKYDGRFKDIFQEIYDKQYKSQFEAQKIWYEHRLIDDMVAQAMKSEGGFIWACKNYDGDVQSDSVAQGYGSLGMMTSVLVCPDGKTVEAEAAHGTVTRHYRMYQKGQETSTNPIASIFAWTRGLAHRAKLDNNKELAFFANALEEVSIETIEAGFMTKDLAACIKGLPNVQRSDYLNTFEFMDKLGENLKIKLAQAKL
T cruzi growth-1: blocks T. cruzi growth in NIH3T3 culture | 5.9% of 77,000 active | inhibition, % at 8.34 µM | T. cruzi beta-gal in NIH3T3, GalScreen luminescence, 90 h;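 active means mean inhibition above about 93%, with at least 55% of replicates each passing it, limit read from the data, passing the limit was not always enough; inconclusive means only one of those two conditions holds; inactive means neither condition holds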
GASC1 inh: KDM4C (human) demethylase inhibition | Q9H3R0 | GST-KDM4C 2-372, H3K9me3 peptide, LANCE TR-FRET | inhibition, % at 12.5 µM | 0.15% of 96,000 active;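 active means mean replicate inhibition above about 25%, with at least 55% of replicates also reaching it, limit read from the data, passing the limit was not always enough; inconclusive means only one of those two conditions met; inactive means neither condition met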
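Test system – GST-tagged GASC-1 (JMJD2C) catalytic fragment, aa 2-372 · Medium – HEPES buffer, pH 7.5, plus ascorbate · Reagent – H3K9me3 peptide with Fe(II)/2OG · Compound – one test concentration per compound · Timing – 30 min reaction, 60 min detection, RT · Technique – TR-FRET with Eu antibody and ULight streptavidin, EDTA stop · Read-out basis – inhibition from TR-FRET ratio decrease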
T cruzi growth-2: blocks T. cruzi growth in NIH3T3 host cells; inhibition, % at 8.35 µM; 72% of 5,600 active; T. cruzi beta-gal in NIH3T3, GalScreen luminescence, 90 h; shares compounds with T cruzi growth-1;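 active means mean replicate inhibition above about 95% and at least 55% of replicates individually reaching it, limit read from the data; inconclusive means only one of the two criteria is met; inactive means neither criterion is met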
T cruzi growth-3: Trypanosoma cruzi proliferation inhibition. shares compounds with T cruzi growth-1. T. cruzi beta-gal in NIH3T3, GalScreen luminescence, 90 h. inhibition, % at 2.09 µM. 21% of 5,600 active. AID 651740;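 active means mean inhibition above about 95%, with at least 55% of replicates also reaching it, limit read from the data; inconclusive means meets just one of the two conditions; inactive means meets neither condition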
NIH3T3 tox: NIH/3T3 (mouse) viability loss. shares compounds with T cruzi growth-1. NIH/3T3 viability, CellTiter-Glo ATP luminescence, 90 h. cytotoxicity (signal decrease), % at 8.35 µM. 14% of 5,600 active. AID 651742;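 active means mean signal decrease across replicates above about 35% based on untreated-well scatter, with enough replicates individually passing, limit read from the data; inconclusive means no rule stated though some were filed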
3T3 cytotox 2: NIH/3T3 (mouse) viability loss. shares compounds with T cruzi growth-1. inhibition, % at 24.9 µM. NIH/3T3 viability, CellTiter-Glo ATP luminescence, 90 h. 56% of 5,600 active. AID 651744;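 active means mean loss of cell viability signal at or above a set limit, and enough replicates individually reaching it; inconclusive means meets only the mean limit or only the replicate share; inactive means meets neither condition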
Numbers stand for hits; i = inactive; ? = inconclusive; nt = no result shown. The sample as a whole holds a higher share of hits than the screen did.

SMILES	IDH1 mut inh	T cruzi growth-1	GASC1 inh	T cruzi growth-2	T cruzi growth-3	NIH3T3 tox	3T3 cytotox 2
CCCNC(=O)[C@H]1[C@H](CO)[C@H]2Cn3c(cccc3=O)[C@@H]1N2CCC(F)(F)F	nt	i	i	nt	nt	nt	nt
O=C(CSc1nc2ccccc2c(=O)n1-c1ccccc1)Nc1cccc([N+](=O)[O-])c1	i	nt	nt	nt	nt	nt	nt
C[C@H](CO)N1C[C@H](C)[C@H](CN(C)C(=O)NC2CCCCC2)OCCCC[C@H](C)Oc2ccc(NC(=O)Nc3ccc(C(F)(F)F)cc3)cc2C1=O	i	i	i	nt	nt	nt	nt
C/C=C/c1ccc([C@H]2[C@@H](CO)N(S(=O)(=O)c3cccc(F)c3)[C@H]2C#N)cc1	i	111	i	i	i	i	i
COc1ccc(NC(=O)Nc2ccc3c(c2)C(=O)N([C@H](C)CO)C[C@@H](C)[C@@H](CN(C)Cc2ccc(Cl)c(Cl)c2)OCCCC[C@H](C)O3)cc1	nt	126	i	i	110	i	i
O=C(C[C@H]1CC[C@H]2[C@@H](COC[C@@H](O)CN2C(=O)Nc2ccc(Cl)c(Cl)c2)O1)NCc1ccc(Cl)cc1	nt	i	i	nt	nt	nt	nt
C[C@H]1CN([C@@H](C)CO)S(=O)(=O)c2ccc(-c3ccccc3)cc2O[C@@H]1CN(C)Cc1cccc(F)c1	i	119	i	i	108	?	103
C[C@@H]1CN([C@@H](C)CO)S(=O)(=O)c2ccc(C#CC3CCCC3)cc2O[C@@H]1CN(C)C(=O)Nc1cc(F)ccc1F	i	nt	i	nt	nt	nt	nt
COc1ccc(S(=O)(=O)N(C)C[C@@H]2Oc3c(NC(=O)c4nc5ccccc5s4)cccc3C(=O)N([C@H](C)CO)C[C@@H]2C)cc1	i	112	i	99	111	38	51
C[C@@H]1CN([C@H](C)CO)S(=O)(=O)c2ccc(-c3ccncc3)cc2O[C@H]1CN(C)C(=O)Nc1ccc(C(F)(F)F)cc1	i	?	i	106.1	i	38.5	72.7
C[C@@H]1CN([C@@H](C)CO)S(=O)(=O)c2ccc(C#CC(C)(C)O)cc2O[C@H]1CN(C)Cc1ccc(-c2ccccc2)cc1	nt	118.2	i	i	113.2	116.4	107.0
CCOC(=O)c1c(NC(=O)C2CC(c3cccc(Br)c3)=NO2)sc(C(=O)OC)c1C (centres undefined)	i	nt	nt	nt	nt	nt	nt
COC(=O)c1cc(C(=O)NCc2ccccc2OC)cc([N+](=O)[O-])c1	i	nt	nt	nt	nt	nt	nt
CO[C@H](CN(C)S(=O)(=O)c1ccc(F)cc1)[C@H](C)CN(Cc1ccccc1Cl)[C@H](C)CO	i	i	i	nt	nt	nt	nt
COc1cc(O)cc(C2=C(C)CC(O)C2=O)c1 (centres undefined)	i	nt	nt	nt	nt	nt	nt
C[C@H](CO)N1C[C@H](C)[C@H](CN(C)C(=O)Nc2cc(F)ccc2F)Oc2cc(-c3ccc(C#N)cc3)ccc2S1(=O)=O	nt	i	i	nt	nt	nt	nt
C[C@@H]1CCCCO[C@H](CN(C)Cc2ccc3c(c2)OCO3)[C@H](C)CN([C@@H](C)CO)C(=O)c2cc(NC(=O)Nc3ccc(F)cc3)ccc2O1	nt	105	i	105	103	i	104
CC(C)NC(=O)Nc1ccc2c(c1)C(=O)N([C@@H](C)CO)C[C@@H](C)[C@@H](CN(C)S(=O)(=O)c1ccc(Cl)cc1)OCCCC[C@@H](C)O2	i	108	i	101	i	i	i
C/C=C/c1ccc2c(c1)O[C@@H](CN(C)Cc1cncnc1)[C@@H](C)CN([C@H](C)CO)S2(=O)=O	i	nt	i	nt	nt	nt	nt
CCC(Sc1nnc(-c2ccccc2)n1-c1ccccc1)C(=O)Nc1ccc(Cl)cc1 (centres undefined)	i	nt	nt	nt	nt	nt	nt
CCC(=O)N1CC[C@@H]2[C@@H](CO)N(C)c3ccc(-c4cccc(F)c4)cc3[C@@H]21	nt	i	i	nt	nt	nt	nt
Cc1ccc(-n2c(SCC(=O)N(C)c3ccccc3)nc3nc4c(cc3c2=O)COC(C)(C)C4)cc1	i	nt	nt	nt	nt	nt	nt
O=C(CSc1nc2c(c(=O)n1Cc1ccco1)C1(CCCC1)Cc1ccccc1-2)c1cccs1	i	nt	nt	nt	nt	nt	nt
O=C(C[C@@H]1CC[C@@H]2[C@H](COC[C@@H](O)CN2C(=O)Nc2ccc(C(F)(F)F)cc2)O1)NC1Cc2ccccc2C1	nt	112.1	i	95.7	i	i	104.8
CCN1[C@@H]2c3ccc(-c4ccc(F)cc4)c(=O)n3C[C@@H]2[C@@H](CO)[C@@H]1C(=O)Nc1ccccc1	nt	nt	i	nt	nt	nt	nt

Screens deposited in PubChem BioAssay by Broad Institute.
